What was measured:
[1] = system: SARS-CoV-2; test: Antiviral activity against SARS-CoV-2 infected in African green monkey Vero cells assessed as inhibition of viral infection by measuring nucleocapsid protein level by immunofluorescence microscopic analysis; type: functional, organism-based; settings: Severe acute respiratory syndrome coronavirus 2, Vero
[2] = system: Vero; test: Cytotoxicity against African green monkey Vero cells assessed as reduction of cell viability by WST-1 assay; type: cell-based; settings: chlorocebus sabaeus
[3] = Selective index, ratio of CC50 for African green monkey Vero cells to IC50 for SARS-CoV-2 infected in African green monkey Vero cells
[4] = system: Middle East respiratory syndrome-related coronavirus; test: Antiviral activity against MERS-CoV infected in African green monkey Vero cells assessed as inhibition of viral infection by measuring reduction in spike protein level by immunofluorescence microscopic analysis; type: functional, organism-based
[5] = Stability in mouse microsomes assessed as as parent compound remaining after 30 mins; type: ADME, Microsome; settings: read-out: Stabilty
In short: (§1)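 Liver microsomes from human, mouse and rat were used. The read-out is percent of parent compound remaining after 30 min incubation.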

[6] = Stability in rat microsomes assessed as as parent compound remaining after 30 mins; type: ADME, Microsome; settings: read-out: Stabilty; in short: as §1
[7] = Stability in human microsomes assessed as as parent compound remaining after 30 mins; type: ADME, Microsome; settings: read-out: Stabilty; in short: as §1
[8] = system: HFL1; test: Cytotoxicity against human HFL-1 cells; type: cell-based
[9] = Cytotoxicity against CHO-K1 cells; type: cell-based, Cricetulus griseus; settings: chinese hamster
[10] = Cytotoxicity against mouse NCTC clone 929 cells; type: cell-based
[11] = Cytotoxicity against mouse NIH3T3 cells; type: cell-based
[12] = molecular target: hERG (KCNH2) (Homo sapiens, UniProt Q12809); test: Inhibition of human ERG at 10 uM relative to control
hERG (KCNH2), sequence (Q12809 whole entry): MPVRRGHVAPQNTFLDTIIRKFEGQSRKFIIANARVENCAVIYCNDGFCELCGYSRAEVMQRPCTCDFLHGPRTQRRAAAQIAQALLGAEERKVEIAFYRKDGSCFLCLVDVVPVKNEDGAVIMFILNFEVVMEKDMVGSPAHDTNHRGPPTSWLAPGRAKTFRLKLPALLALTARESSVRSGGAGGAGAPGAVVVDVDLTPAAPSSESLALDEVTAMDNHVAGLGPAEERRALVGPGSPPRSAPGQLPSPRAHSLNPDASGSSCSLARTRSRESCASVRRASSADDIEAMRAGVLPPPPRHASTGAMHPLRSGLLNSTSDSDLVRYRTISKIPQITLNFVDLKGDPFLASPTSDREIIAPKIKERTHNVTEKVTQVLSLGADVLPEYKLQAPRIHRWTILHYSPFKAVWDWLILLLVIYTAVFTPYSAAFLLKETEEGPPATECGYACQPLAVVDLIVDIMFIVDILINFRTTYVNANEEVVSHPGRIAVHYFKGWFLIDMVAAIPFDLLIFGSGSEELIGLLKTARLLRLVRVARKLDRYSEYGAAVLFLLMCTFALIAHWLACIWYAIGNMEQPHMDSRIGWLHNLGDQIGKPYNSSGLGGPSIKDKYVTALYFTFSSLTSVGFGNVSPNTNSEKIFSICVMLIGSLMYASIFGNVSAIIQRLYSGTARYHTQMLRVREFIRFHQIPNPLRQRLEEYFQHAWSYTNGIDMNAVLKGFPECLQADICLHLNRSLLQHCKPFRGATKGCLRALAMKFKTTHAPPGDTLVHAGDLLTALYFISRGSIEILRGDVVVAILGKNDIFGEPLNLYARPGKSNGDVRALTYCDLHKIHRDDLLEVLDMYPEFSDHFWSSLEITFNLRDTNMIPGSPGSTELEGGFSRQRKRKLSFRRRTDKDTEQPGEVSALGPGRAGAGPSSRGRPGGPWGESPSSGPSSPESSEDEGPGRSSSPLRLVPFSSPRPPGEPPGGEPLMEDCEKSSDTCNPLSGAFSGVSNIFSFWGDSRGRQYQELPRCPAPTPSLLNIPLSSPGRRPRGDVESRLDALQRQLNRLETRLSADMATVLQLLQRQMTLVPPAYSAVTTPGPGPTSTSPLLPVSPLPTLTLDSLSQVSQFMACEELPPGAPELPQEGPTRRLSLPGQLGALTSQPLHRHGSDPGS

[13] = molecular target: T1, CYP1A2 (Homo sapiens, UniProt P05177); test: Inhibition of CYP1A2 (unknown origin) at 10 uM relative to control; type: ADME
T1 sequence (P05177 whole entry): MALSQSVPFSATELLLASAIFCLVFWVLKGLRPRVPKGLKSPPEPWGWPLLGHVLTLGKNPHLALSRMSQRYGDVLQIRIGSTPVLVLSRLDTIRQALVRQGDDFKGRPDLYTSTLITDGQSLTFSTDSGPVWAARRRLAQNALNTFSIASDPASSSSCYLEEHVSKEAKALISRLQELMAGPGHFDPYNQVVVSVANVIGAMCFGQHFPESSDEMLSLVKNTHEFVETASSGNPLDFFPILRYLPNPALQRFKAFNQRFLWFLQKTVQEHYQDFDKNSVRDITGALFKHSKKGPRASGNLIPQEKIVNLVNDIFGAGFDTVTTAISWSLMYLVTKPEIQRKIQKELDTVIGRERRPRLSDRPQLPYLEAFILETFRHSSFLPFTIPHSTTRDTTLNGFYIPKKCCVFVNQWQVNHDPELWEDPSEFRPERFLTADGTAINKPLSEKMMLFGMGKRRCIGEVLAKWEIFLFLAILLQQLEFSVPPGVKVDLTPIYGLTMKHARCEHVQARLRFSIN

[14] = molecular target: CYP2C9 (Homo sapiens, UniProt P11712); test: Inhibition of CYP2C9 (unknown origin) at 10 uM relative to control; type: ADME
CYP2C9, sequence (P11712 whole entry): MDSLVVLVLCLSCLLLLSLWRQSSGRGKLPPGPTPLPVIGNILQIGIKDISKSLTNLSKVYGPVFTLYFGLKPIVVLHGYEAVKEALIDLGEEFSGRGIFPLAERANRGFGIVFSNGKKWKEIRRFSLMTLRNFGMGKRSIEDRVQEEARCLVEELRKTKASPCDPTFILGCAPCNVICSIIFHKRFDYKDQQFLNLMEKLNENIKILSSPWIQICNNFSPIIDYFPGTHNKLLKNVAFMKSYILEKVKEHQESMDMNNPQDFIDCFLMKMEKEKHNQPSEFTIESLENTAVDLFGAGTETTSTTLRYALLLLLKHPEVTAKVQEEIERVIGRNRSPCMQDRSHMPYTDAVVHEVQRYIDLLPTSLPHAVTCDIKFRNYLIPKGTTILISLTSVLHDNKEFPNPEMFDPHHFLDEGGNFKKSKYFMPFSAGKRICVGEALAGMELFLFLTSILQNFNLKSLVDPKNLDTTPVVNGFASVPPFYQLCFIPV

[15] = molecular target: CYP2C19 (Homo sapiens, UniProt P33261); test: Inhibition of CYP2C19 (unknown origin) at 10 uM relative to control; type: ADME
CYP2C19, sequence (P33261 whole entry): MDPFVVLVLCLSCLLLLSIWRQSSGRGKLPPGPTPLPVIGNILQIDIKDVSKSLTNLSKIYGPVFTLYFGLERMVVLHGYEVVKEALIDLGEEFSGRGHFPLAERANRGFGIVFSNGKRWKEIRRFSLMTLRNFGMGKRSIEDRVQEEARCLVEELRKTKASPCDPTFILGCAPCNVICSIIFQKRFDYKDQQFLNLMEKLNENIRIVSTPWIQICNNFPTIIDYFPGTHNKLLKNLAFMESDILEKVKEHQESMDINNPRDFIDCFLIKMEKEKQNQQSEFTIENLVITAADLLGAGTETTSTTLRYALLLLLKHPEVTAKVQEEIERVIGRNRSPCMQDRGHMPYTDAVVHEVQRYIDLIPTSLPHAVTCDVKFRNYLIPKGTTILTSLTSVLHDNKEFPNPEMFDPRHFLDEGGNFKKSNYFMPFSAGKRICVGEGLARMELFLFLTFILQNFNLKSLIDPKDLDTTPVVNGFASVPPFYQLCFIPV

[16] = molecular target: CYP2D6 (Homo sapiens, UniProt P10635); test: Inhibition of CYP2D6 (unknown origin) at 10 uM relative to control; type: ADME
CYP2D6, sequence (P10635 whole entry): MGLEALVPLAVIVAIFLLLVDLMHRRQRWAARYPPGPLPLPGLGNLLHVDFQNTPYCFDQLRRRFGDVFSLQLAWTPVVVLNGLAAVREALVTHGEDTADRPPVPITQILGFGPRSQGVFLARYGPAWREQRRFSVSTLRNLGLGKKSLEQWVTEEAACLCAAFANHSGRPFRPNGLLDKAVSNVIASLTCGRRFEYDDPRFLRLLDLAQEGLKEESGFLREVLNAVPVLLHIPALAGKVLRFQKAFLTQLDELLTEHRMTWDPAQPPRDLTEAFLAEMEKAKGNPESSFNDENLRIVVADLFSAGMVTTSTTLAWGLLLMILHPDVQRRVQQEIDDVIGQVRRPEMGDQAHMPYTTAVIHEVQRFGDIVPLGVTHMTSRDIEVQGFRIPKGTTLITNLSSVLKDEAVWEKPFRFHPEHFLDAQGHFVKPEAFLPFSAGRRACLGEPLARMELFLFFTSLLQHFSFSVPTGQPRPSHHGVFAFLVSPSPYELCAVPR

[17] = molecular target: CYP3A4 (Homo sapiens, UniProt P08684); test: Inhibition of CYP3A4 (unknown origin) at 10 uM relative to control; type: ADME
CYP3A4, sequence (P08684 whole entry): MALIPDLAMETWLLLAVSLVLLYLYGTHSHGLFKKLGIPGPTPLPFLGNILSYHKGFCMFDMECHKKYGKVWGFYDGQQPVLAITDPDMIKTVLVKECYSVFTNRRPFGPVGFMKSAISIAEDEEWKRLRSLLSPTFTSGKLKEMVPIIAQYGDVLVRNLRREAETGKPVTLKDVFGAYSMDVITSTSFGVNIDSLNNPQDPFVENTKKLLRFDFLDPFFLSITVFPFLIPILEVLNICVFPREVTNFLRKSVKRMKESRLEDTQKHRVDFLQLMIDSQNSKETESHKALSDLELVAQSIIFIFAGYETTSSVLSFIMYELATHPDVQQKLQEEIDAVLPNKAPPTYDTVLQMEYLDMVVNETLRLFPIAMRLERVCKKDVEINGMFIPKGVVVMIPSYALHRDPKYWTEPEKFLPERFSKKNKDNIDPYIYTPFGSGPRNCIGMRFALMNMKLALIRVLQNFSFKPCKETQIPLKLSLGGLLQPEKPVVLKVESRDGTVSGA

[18] = Oral bioavailability in rat at 10 mg/kg; type: ADME, organism-based; settings: in vivo
In short: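 Rats received oral dosing at 10 mg/kg alongside intravenous dosing at 2 mg/kg. Values are the mean of experiments using three rats.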

[19] = Selective index, ratio of CC50 for African green monkey Vero cells to IC50 for MERS-CoV infected in African green monkey Vero cells

SMILES | IC50 [1] [µM] | CC50 [2] [µM] | Ratio CC50/IC50 [3] | IC50 [4] [µM] | Ratio CC50/IC50 [19] | further results
O=c1[nH]c(Nc2cc(Cl)cc(Cl)c2)nc2cc(Cl)ccc12 | 0.23 | > 25 | 110 | 0.93 | 27 | remaining at 0.5 h [5]: 112%; remaining at 0.5 h [6]: 105%; remaining at 0.5 h [7]: 99%; CC50 [8]: 7.5 µM; CC50 [9]: 11 µM; CC50 [10]: 31 µM; CC50 [11]: > 100 µM; inhibition at 10 µM [12]: 38%; inhibition at 10 µM [13]: 15%; inhibition at 10 µM [14]: 18%; inhibition at 10 µM [15]: < 1%; inhibition at 10 µM [16]: 20%; inhibition at 10 µM [17]: 32%; bioavailability [18]: 15.6%
O=c1[nH]c(Nc2cc(F)cc(F)c2)nc2cc(C(F)(F)F)ccc12 | 0.2 | ≥ 7.6 | 38 | 0.73 | 35 | –
O=c1[nH]c(Nc2cc(Cl)cc(Cl)c2)nc2cc(C(F)(F)F)ccc12 | 0.21 | 7.1 | 34 | 0.96 | 7.6 | –
CC(C)Nc1nc2cc(Cl)ccc2c(=O)[nH]1 | > 25 | > 25 | 1 | – | – | –
O=c1[nH]c(Nc2ccc(F)cc2F)nc2cc(Cl)ccc12 | > 25 | > 25 | 1 | – | – | –
COc1cccc2nc(Nc3cc(F)cc(F)c3)[nH]c(=O)c12 | > 25 | > 25 | 1 | – | – | –
O=c1[nH]c(Nc2ccc(F)c(F)c2F)nc2cc(Cl)ccc12 | 2.6 | > 25 | 9.4 | – | – | –
COC(=O)c1cccc(Nc2nc3cc(Cl)ccc3c(=O)[nH]2)c1 | 8.8 | > 25 | 2.8 | – | – | –
O=c1[nH]c(Nc2cc(F)cc(F)c2)nc2cccc(O)c12 | 0.47 | > 25 | 54 | 1.1 | 22 | –
O=c1[nH]c(NCC2CCCCC2)nc2cc(Cl)ccc12 | 14 | > 25 | 1.7 | – | – | –
O=c1[nH]c(Nc2cc(Cl)cc(Cl)c2)nc2c(O)cccc12 | 0.37 | > 25 | 65 | 1.7 | 14 | –
O=c1[nH]c(Nc2cc(Cl)cc(Cl)c2)nc2cc([N+](=O)[O-])ccc12 | 0.51 | > 25 | 49 | > 25 | 1 | –
Cc1cc(C)c2nc(Nc3cc(F)cc(F)c3)[nH]c(=O)c2c1 | > 25 | > 25 | 1 | – | – | –
CCCCNc1nc2cc(Cl)ccc2c(=O)[nH]1 | > 25 | > 25 | 1 | – | – | –
O=c1[nH]c(Nc2cc(F)cc(F)c2)nc2c(Cl)c(Cl)ccc12 | 0.25 | > 25 | 98 | 0.83 | 30 | –
O=c1[nH]c(Nc2ccc(F)cc2)nc2cc(Cl)ccc12 | > 25 | > 25 | 1 | – | – | –
O=c1[nH]c(Nc2ccc(Cl)cc2Cl)nc2cc(Cl)ccc12 | > 25 | > 25 | 1 | – | – | –
O=c1[nH]c(Nc2cc(F)cc(F)c2)nc2cc(Cl)ccc12 | 0.24 | ≥ 18 | 74 | 0.39 | 65 | –
O=c1[nH]c(Nc2cc(F)cc(F)c2)nc2cc([N+](=O)[O-])ccc12 | 0.41 | > 25 | 61 | 8.5 | 2.9 | –
